Tests used:
[1] = Drug metabolism in sandwich-cultured human hepatocytes assessed as (Z)-6-(5-(5-carbamimidoylpyridin-2-yl)furan-2-yl)-N' methoxynicotinimidamide at 10 uM after 4 hrs of incubation by HPLC-MS/MS analysis; assay type: ADME, cell-based, Hepatocyte
Procedure, shortened: (§1)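 Sandwich-cultured hepatocytes were used on day 5 (human) or day 4 (rat) and rinsed with warm phenol-red-free DMEM. They were then exposed to 10 µM DB868 (0.1–0.2% DMSO) at 37°C. Medium and methanol/water cell lysates were collected at 0.5, 2, 4 and 24 h. Analytes were quantified by HPLC/MS/MS with deuterated internal standards; protein by Bradford. Replicates: 6 (human) or 4 (rat).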

[2] = Drug metabolism in sandwich-cultured rat hepatocytes assessed as (Z)-6-(5-(5-carbamimidoylpyridin-2-yl)furan-2-yl)-N'methoxynicotinimidamide at 10 uM after 4 hrs of incubation by HPLC-MS/MS analysis; assay type: ADME, cell-based, Hepatocyte; procedure, shortened: as §1
[3] = Drug metabolism in sandwich-cultured rat hepatocytes assessed as DB829 at 10 uM after 24 hrs of incubation by HPLC-MS/MS analysis; assay type: ADME, cell-based, Hepatocyte; procedure, shortened: as §1
[4] = Drug metabolism in sandwich-cultured rat hepatocytes assessed as fold increase in DB829 at 10 uM after 2 hrs of incubation by HPLC-MS/MS analysis; assay type: ADME, cell-based, Hepatocyte; procedure, shortened: as §1
Liver microsome [5] = experiment: Intrinsic clearance in human liver microsomes assessed as (Z)-N'-hydroxy-6-(5-(5-((Z)-N'-methoxycarbamimidoyl)pyridin-2-yl)furan-2-yl nicotinimidamide formation measured per mg of protein by HPLC-MS/MS analysis; assay type: ADME
Procedure, shortened: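 M1 formation kinetics: HLM or RLM (0.5 mg/mL) in phosphate pH 7.4 with MgCl2, DB868 0.1–100 µM, started with 2 mM NADPH. Run 5 min (HLM) or 10 min (RLM) under initial-rate conditions (<20% consumption) in triplicate. Quantified by HPLC/MS/MS with d6-DB868 internal standard. Fitted to a one-enzyme (HLM) or two-enzyme (RLM) Michaelis–Menten model; Clint = Vmax/Km.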

Hepatocyte = experiment: Biotransformation in sandwich-cultured human hepatocytes assessed as depletion of compound at 10 uM after 4 hrs of incubation by HPLC-MS/MS analysis; assay type: ADME, cell-based; procedure, shortened: as §1
[6] = Drug metabolism in sandwich-cultured human hepatocytes assessed as (Z)-N'-hydroxy-6-(5-(5-((Z)-N'-methoxycarbamimidoyl)pyridin-2-yl)furan-2-yl)nicotinimidamide at 10 uM after 4 hrs of incubation by HPLC-MS/MS analysis; assay type: ADME, cell-based, Hepatocyte; procedure, shortened: as §1
[7] = Drug metabolism in sandwich-cultured rat hepatocytes assessed as (Z)-N'-hydroxy-6-(5-(5-((Z)-N'-methoxycarbamimidoyl)pyridin-2-yl)furan-2-yl)nicotinimidamide at 10 uM after 4 hrs of incubation by HPLC-MS/MS analysis; assay type: ADME, cell-based, Hepatocyte; procedure, shortened: as §1
Cytochrome P450 1A2 = target: T1, Cytochrome P450 1A2 (Homo sapiens, UniProt P05177); experiment: Prodrug conversion assessed as human recombinant CYP1A2-mediated (Z)-N'-hydroxy-6-(5-(5-((Z)-N'-methoxycarbamimidoyl)pyridin-2-yl)furan-2-yl) nicotinimidamide formation at 5 uM […] by HPLC-UV chromatogram; assay type: ADME; conditions: recombinant enzyme, 3 h
T1 sequence (P05177 whole entry): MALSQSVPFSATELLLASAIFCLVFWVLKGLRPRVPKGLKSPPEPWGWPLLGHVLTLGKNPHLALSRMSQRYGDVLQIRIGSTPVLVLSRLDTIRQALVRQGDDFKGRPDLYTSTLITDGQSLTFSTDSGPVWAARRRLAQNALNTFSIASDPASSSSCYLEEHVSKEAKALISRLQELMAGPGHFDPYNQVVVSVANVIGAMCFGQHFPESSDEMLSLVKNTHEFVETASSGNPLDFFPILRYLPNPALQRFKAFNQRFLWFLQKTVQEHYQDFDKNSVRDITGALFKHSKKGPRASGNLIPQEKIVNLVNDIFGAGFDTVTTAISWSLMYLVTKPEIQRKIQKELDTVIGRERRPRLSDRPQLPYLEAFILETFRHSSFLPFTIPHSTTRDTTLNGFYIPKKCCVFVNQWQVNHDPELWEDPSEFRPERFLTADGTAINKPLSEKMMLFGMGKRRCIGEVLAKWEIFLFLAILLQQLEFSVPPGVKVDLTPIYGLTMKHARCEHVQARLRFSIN

Cytochrome P450 2D26 = target: T2, Cytochrome P450 2D26 (Rattus norvegicus, UniProt P10634); experiment: Prodrug conversion assessed as rat recombinant CYP2D2-mediated (Z)-N'-hydroxy-6-(5-(5-((Z)-N'-methoxycarbamimidoyl)pyridin-2-yl)furan-2-yl) nicotinimidamide formation at 5 uM after 180 mins incubation by HPLC-UV chromatogram; assay type: ADME; conditions: recombinant enzyme, 15 min, in the assay text read “15 mins” for “180 mins”
T2 sequence (P10634 whole entry): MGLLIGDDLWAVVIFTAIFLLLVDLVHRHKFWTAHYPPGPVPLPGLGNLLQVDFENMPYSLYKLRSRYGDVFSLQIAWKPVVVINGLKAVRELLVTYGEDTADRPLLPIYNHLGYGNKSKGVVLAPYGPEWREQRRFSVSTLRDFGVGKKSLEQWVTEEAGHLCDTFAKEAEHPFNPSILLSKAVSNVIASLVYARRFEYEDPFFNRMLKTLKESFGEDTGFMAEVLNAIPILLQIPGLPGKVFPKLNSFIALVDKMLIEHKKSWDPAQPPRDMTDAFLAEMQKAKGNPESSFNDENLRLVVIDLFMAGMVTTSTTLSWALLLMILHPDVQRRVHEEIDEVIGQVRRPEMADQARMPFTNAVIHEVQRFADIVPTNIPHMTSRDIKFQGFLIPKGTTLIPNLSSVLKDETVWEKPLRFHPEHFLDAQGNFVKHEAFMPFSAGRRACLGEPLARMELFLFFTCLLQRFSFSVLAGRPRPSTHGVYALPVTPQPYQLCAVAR
Procedure, shortened: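 Insect-cell-expressed human or rat P450 (with NADPH-P450 reductase, some also with cytochrome b5) at 0.1 pmol/µL in 100 mM potassium phosphate pH 7.4 with 10 mM MgCl2. DB868 (for M1) or M1 (for M2) was added at 5 µM (0.5% DMSO) and started with 2 mM NADPH. Stopped after 15 min with ice-cold acetonitrile, then HPLC-UV. Duplicate incubations.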

Liver microsome [8] = experiment: Prodrug conversion in human liver microsomes assessed as depletion of compound at 10 uM after 180 mins incubation by HPLC-UV chromatography; assay type: ADME; conditions: 3 h
Procedure, shortened: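 HLM or RLM (0.5 mg/mL) were incubated in triplicate in 100 mM phosphate pH 7.4 with 10 mM MgCl2 and an NADPH-regenerating system (1 mM NADP+, glucose 6-phosphate, G6PDH). DB868 was 10 µM. Sampled up to 180 min. Prodrug and metabolites were measured by HPLC-UV at 359 nm and expressed relative to initial prodrug; DB829 LLOQ 50 nM.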

Drug metabolism [1]: metabolite_detected
Drug metabolism [2]: metabolite_detected
Drug metabolism [3]: metabolite_detected
fold change (FC) [4]: 23
CLint (Liver microsome [5]): 31 µL/min/mg
Drug metabolism (Hepatocyte): metabolite_detected
Drug metabolism [6]: metabolite_detected
Drug metabolism [7]: metabolite_detected
Drug metabolism (Cytochrome P450 1A2): metabolite_detected
Drug metabolism (Cytochrome P450 2D26): metabolite_detected
Drug metabolism (Liver microsome [8]): 100%
SMILES: CO/N=C(\N)c1ccc(-c2ccc(-c3ccc(/C(N)=N/OC)cn3)o2)nc1.Cl

— ChEMBL document CHEMBL3525966, “Compartmental and enzyme kinetic modeling to elucidate the biotransformation pathway of a centrally acting antitrypanosomal prodrug” (Drug Metab Dispos, 2013)
